{"source": "paper PMC4757811", "about": "(Biochemistry, 2015)", "key": {"STAT3": {"test_system": "STAT3", "assay": "STAT3 phosphorylation in 293T cells, Western blot", "type": "cell-based", "details": "compared to control cells or wild-type Brk", "how_it_was_run": "(§1)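 293T cells (1×10^6) transfected 24 h after plating with Flag-tagged wild-type or mutant Brk using polyethylenimine. Lysed 48 h post-transfection in RIPA buffer (pH 7.5) with protease and phosphatase inhibitors, then SDS-PAGE and PVDF blotting.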"}, "ErbB2": {"test_system": "ErbB2", "assay": "ErbB2 interaction, co-immunoprecipitation", "type": "binding", "details": "293T cells cotransfected with ErbB2 and Brk; ErbB2 immunoprecipitated", "how_it_was_run": "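Flag-tagged wild-type or mutant Brk and full-length ErbB2 were co-transfected into 293T cells with polyethylenimine (8 μL per μg DNA in 150 mM NaCl), 24 h after plating. Cells were lysed at 48 h in RIPA buffer with protease/phosphatase inhibitors. Lysate (1 mg/mL) was precleared on protein G agarose, then taken with 1 μg anti-ErbB2 (1 h, 4 °C) and protein G (4 h, 4 °C). After washing, blots were probed with anti-ErbB2 and anti-Flag.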"}, "Erk1/2 [1]": {"test_system": "Erk1/2", "assay": "Erk1/2 phosphorylation in 293T cells, Western blot", "type": "cell-based", "details": "not serum starved", "how_it_was_run": "as §1"}, "Erk1/2 [2]": {"test_system": "Erk1/2", "type": "cell-based", "details": "293T cells, serum starved, 10 ng/mL EGF for 2.5 min", "how_it_was_run": "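293T cells were PEI-transfected with Flag-Brk (wild-type or mutant) and serum-starved overnight. They were then stimulated with 10 ng/mL EGF for 2.5 min, lysed in RIPA buffer with inhibitors, and resolved by SDS-PAGE on PVDF. Blots were probed for phospho-Erk1/2 (Thr202/Tyr204), total Erk1/2 and Flag.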"}, "p130Cas": {"test_system": "p130Cas", "assay": "Cas phosphorylation in 293T cells, Western blot", "type": "cell-based", "details": "293T cells cotransfected with Brk and Cas", "how_it_was_run": "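293T cells were cotransfected with V5-His-tagged p130Cas and Flag-tagged wild-type or mutant Brk using polyethylenimine, then harvested 48 h later in RIPA buffer with inhibitors. Lysates were analysed by SDS-PAGE and PVDF Western blotting. Probes were anti-phospho-p130Cas (Tyr249), anti-p130Cas and anti-Flag.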"}, "β-catenin": {"test_system": "β-catenin", "assay": "β-catenin phosphorylation and binding, immunoprecipitation from 293T cells", "type": "cell-based", "details": "293T cells coexpressing β-catenin; for binding to β-catenin (in words): Flag antibody; for phosphorylation of β-catenin (in words): anti-phosphotyrosine; for binding and phosphorylation of β-catenin (in words): compared to wild-type Brk", "how_it_was_run": "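Flag-tagged β-catenin was coexpressed with Flag-Brk (wild-type or mutant) in 293T cells by PEI transfection, and lysates were made 48 h later in RIPA buffer. Lysate (1 mg/mL) was precleared on protein G agarose (1 h, 4 °C), incubated with 1 µg anti-β-catenin (1 h, 4 °C), then captured on protein G for 4 h at 4 °C. After three RIPA washes, SDS elution and blotting, membranes were probed with anti-phosphotyrosine and anti-β-catenin, then reprobed with anti-Flag for Brk association.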"}, "MCF-10a cells": {"test_system": "MCF-10a cells", "assay": "Growth of stable MCF-10a cells", "type": "cell-based", "details": "MCF-10a stable cells; compared to Brk WT"}, "NIH-3T3 cells [3]": {"test_system": "NIH-3T3 cells", "assay": "Anchored growth of stable NIH-3T3 cells", "type": "cell-based", "details": "NIH-3T3 stable cells, 20 000 cells plated in duplicate; hemocytometer", "how_it_was_run": "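NIH-3T3 lines stably expressing wild-type or mutant Brk were made by MSCV-PIG retroviral infection with 8 µg/mL Polybrene. Selection used puromycin (2 µg/mL) from 48 h postinfection, and lines with equivalent GFP expression were used. Cells (20 000) were plated in duplicate in 12-well plates. At each time point over several days they were trypsinized and counted by hemocytometer. Representative of three experiments; standard deviations shown.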"}, "Akt": {"test_system": "Akt", "assay": "Akt phosphorylation in 293T cells, Western blot", "type": "cell-based", "details": "phospho-Akt (Ser473)", "how_it_was_run": "as §1"}, "NIH-3T3 cells [4]": {"test_system": "NIH-3T3 cells", "assay": "Nonanchored growth of stable NIH-3T3 cells", "type": "cell-based", "details": "NIH-3T3 stable cells, low attachment plates, day 6, triplicate", "how_it_was_run": "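NIH-3T3 lines stably expressing Brk were made by retrovirus with puromycin selection and matched for GFP expression. Cells (20 000) were seeded in triplicate in 24-well low-attachment plates. On day 6 they were centrifuged, resuspended in trypsin and counted by hemocytometer. Representative of two experiments; standard deviations shown.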"}, "SkBr3 cells": {"test_system": "SkBr3 cells", "assay": "Growth of stable SkBr3 cells", "type": "cell-based"}, "Akt and Erk1/2": {"test_system": "Akt and Erk1/2", "assay": "Akt and Erk1/2 activation in SkBr3 cells", "type": "cell-based", "details": "SkBr3 breast cancer cells"}}, "data": [{"substance": "V253M: Brk mutant, kinase domain, identified in head and neck squamous cell carcinoma", "values": [{"measurement": "phosphorylation of STAT3 (in words)", "setting": "STAT3", "value": "decrease in phosphorylation of STAT3"}]}, {"substance": "L16F: Brk mutant, SH3 domain, identified in clear cell renal cell carcinoma", "values": [{"measurement": "interaction with ErbB2 (in words)", "setting": "ErbB2", "value": "increased interaction with ErbB2 compared to wild-type Brk"}, {"measurement": "Erk1/2 phosphorylation (in words)", "setting": "Erk1/2 [1]", "value": "increased phosphorylation of Erk1/2 compared to wild-type Brk"}, {"measurement": "Erk1/2 phosphorylation after EGF stimulation (in words)", "setting": "Erk1/2 [2]", "value": "no appreciable difference between wild-type and L16F Brk following stimulation with EGF"}, {"measurement": "expression of Brk upon coexpression with Cas (in words)", "setting": "p130Cas", "value": "decreased expression"}, {"measurement": "phosphorylation of Cas (in words)", "setting": "p130Cas", "value": "decreased phosphorylation of Cas"}, {"measurement": "binding to β-catenin (in words)", "setting": "β-catenin", "value": "decreased interaction with the protein"}, {"measurement": "phosphorylation of β-catenin (in words)", "setting": "β-catenin", "value": "not able to phosphorylate β-catenin"}, {"measurement": "proliferation (in words)", "setting": "MCF-10a cells", "value": "reduced proliferation relative to wild-type Brk"}]}, {"substance": "R131L: Brk mutant, SH2 domain, found in gastric cancer", "values": [{"measurement": "phosphorylation of Cas (in words)", "setting": "p130Cas", "value": "greater phosphorylation of Cas compared to wild-type Brk"}, {"measurement": "binding and phosphorylation of β-catenin (in words)", "setting": "β-catenin", "value": "greater binding and phosphorylation of β-catenin as compared to wild-type Brk"}]}, {"substance": "P450L: Brk mutant, C-terminal tail adjacent to the inhibitory tyrosine, identified in pancreatic cancer", "values": [{"measurement": "anchored cell growth (in words)", "setting": "NIH-3T3 cells [3]", "value": "did not survive past Day 6"}]}, {"substance": "N317S: Brk mutant, kinase domain, identified in ovarian carcinoma", "values": [{"measurement": "Akt phosphorylation (in words)", "setting": "Akt", "value": "still phosphorylated"}, {"measurement": "Erk1/2 phosphorylation (in words)", "setting": "Erk1/2 [1]", "value": "still phosphorylated"}, {"measurement": "phosphorylation of STAT3 (in words)", "setting": "STAT3", "value": "decrease in phosphorylation of STAT3"}, {"measurement": "binding to β-catenin (in words)", "setting": "β-catenin", "value": "bound normally to β-catenin"}, {"measurement": "phosphorylation of β-catenin (in words)", "setting": "β-catenin", "value": "unable to phosphorylate the protein"}]}, {"substance": "WT: Flag-tagged wild-type full length Brk (PTK6)", "values": [{"measurement": "anchored cell growth (in words)", "setting": "NIH-3T3 cells [3]", "value": "increased cell growth compared to empty vector cells"}, {"measurement": "nonanchored cell growth (in words)", "setting": "NIH-3T3 cells [4]", "value": "increase in nonanchored growth"}]}, {"substance": "L343F: Brk mutant, kinase domain, identified in cutaneous squamous cell carcinoma", "values": [{"measurement": "phosphorylation of Cas (in words)", "setting": "p130Cas", "value": "greater phosphorylation of Cas compared to wild-type Brk"}, {"measurement": "binding and phosphorylation of β-catenin (in words)", "setting": "β-catenin", "value": "greater binding and phosphorylation of β-catenin as compared to wild-type Brk"}, {"measurement": "anchored or nonanchored cell growth (in words)", "setting": "SkBr3 cells", "value": "no increase in anchored or nonanchored cell growth"}, {"measurement": "activation of Akt and Erk1/2 (in words)", "setting": "Akt and Erk1/2", "value": "increased activation of both Akt and Erk1/2"}]}]}
